# Only some compounds are listed: those with a hit (about 2% of all), similar ones and a draw of the others.
# TWEAK-Fn14 inh: TWEAK-Fn14 signaling inhibition. hit rate 2% among 360,000. TWEAK-stimulated Fn14 reporter cells, luciferase luminescence, 8 h. inhibition, % at 10 µM; in the data active = inhibition above about 50%
# Xi reactivation: reactivates the inactive X chromosome in mouse fibroblasts. activation, % at 7.58 µM. hit rate 0.055% among 360,000. XiGFP mouse fibroblasts, % GFP-positive cells imaging, 3 d; cells co-treated with 5-aza-dC sensitizer; scaled so ellipticine positive control = 100%;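 active = mean normalized replicate activation at least 10% and every replicate at or above 10%; inconclusive = only one of the two criteria met; inactive = mean below 10% and not all replicates reach 10%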;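 also: 0% = median of on-plate neutral control wells and 100% = ellipticine 6 µM median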
#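 assay system = SV40-immortalized XiGFP fibroblast cells, line 68-5-11 | buffer or medium = DMEM plus 5-aza-dC sensitizer | doses = single-point pinned compound dosing | times = 3-day compound exposure, then 15 min fixation at room temperature | benchmarks = positive control ellipticine, 6 µM final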
# TROY signal inh: inhibitors of TROY-dependent NF-kB signaling; Q293 LMP1-TROYcd NF-kB luciferase reporter, 4 h; inhibition, % at 10 µM; hit rate 0.98% among 360,000;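 active = compounds whose plate-normalised and pattern-corrected inhibition of the luciferase reporter signal at the single screening dose is 50% or more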
# CaV13 ICDI inh: Disruptors of the CACNA1D IQ motif to Ca2+-dependent inactivation inhibitor domain association, primary screening, Förster resonance energy transfer in intact living …. HEK cells, CFP/YFP FRET ICDI-IQ, plate reader, 10 min; percent FRET-ratio fall versus neutral wells. inhibition, % at 12.3 µM. hit rate 0.098% among 340,000. AID 743397;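 active = mean replicate inhibition of at least 30% and at least 1% of replicates passing that level; inconclusive = only one of the two criteria is met; inactive = neither criterion is met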;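 also: 0% = median of the neutral control wells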
# LGR2 antag: Drosophila LGR2 receptor signaling inhibition; HEK293 LGR2, CRE-luciferase, bursicon-stimulated, 4 h; inhibition, % at 9.99 µM; hit rate 0.35% among 380,000; AID 720647;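 active = drop in luminescence signal, shown as inhibition above about 50% in the replicate tests, limit read from the data, passing the limit was not always enough; inconclusive = probably only some replicates passing the limit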;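 also: agonist challenge used bursicon conditioned medium at about half maximal strength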
# Starred values were filed as active, the others as inactive; ? = inconclusive; nt = no result shown.
SMILES,TWEAK-Fn14 inh,Xi reactivation,TROY signal inh,CaV13 ICDI inh,LGR2 antag
Cc1ccc(S(=O)(=O)N2CCCCC2)cc1NCC(=O)Nc1ccc(Br)cc1F,80*,0,53*,-11,12
COC(=O)c1[nH]c2ccccc2c1NC(=O)CN1CCN(C(=O)c2ccco2)CC1,87*,nt,nt,-6,nt
O=C(C[C@H]1CC[C@@H](NC(=O)c2ccccc2)[C@H](CO)O1)NCc1ccncn1,nt,0,nt,nt,-7
Cc1cccc(CS(=O)(=O)c2ncc(Cl)c(C(=O)NCc3ccccc3)n2)c1,97*,0,63*,-2,-17
COc1cc(/C=C2/NC(=O)N(c3cccc(Cl)c3)C2=O)ccc1O,34,0,9,11,-2
CCCC#Cc1ccc2c(c1)O[C@H](CN(C)Cc1ccccc1)[C@H](C)CN([C@H](C)CO)S2(=O)=O,nt,1,nt,nt,17
CC(C)CCCCCCNC(=S)Nc1ccc(S(=O)(=O)N2CCOCC2)cc1,54*,0,56*,-2,51*
C[C@H]1CN([C@@H](C)CO)C(=O)c2cc(NC(=O)Cn3cnnn3)ccc2O[C@@H]1CN(C)S(=O)(=O)c1ccc(Cl)cc1,nt,0,nt,nt,10
CC(=O)OC[C@]1(OC(C)=O)C[C@@]23CC[C@H]4[C@@](C)(CCC[C@@]4(C)C(=O)O)[C@@H]2CC[C@@H]1C3,-2,0,8,-9,nt
O=C(NCCCN1CCCC1)Nc1ccc(F)cc1,-32,0,-6,-4,0
Cc1cccc(CSC(Nc2ccc(F)cc2)=C(C#N)C#N)c1,64*,0,48,-16,?
COC(=O)C[C@H]1CC[C@@H](NC(=O)c2ccccc2)[C@H](CO)O1,nt,0,nt,nt,12
COc1ccc(S(=O)(=O)n2nc(OC(=O)c3ccc(C)cc3)cc2N)cc1,19,nt,59*,-4,nt
O=C(O)CCCN1C(=O)/C(=C\c2ccccc2OCc2ccccc2)SC1=S,-6,0,56*,-17,11
N#Cc1c(-c2ccccc2)nc(SCC(=O)N2c3ccccc3Sc3ccccc32)[nH]c1=O,-28,0,55*,-1,1
CC(C)Oc1ccc(CNC(=O)CC(c2ccccc2)c2cc(Cl)ccc2O)cc1 (configuration not stated),47,nt,56*,-13,?
Clc1c(Cl)c(Cl)c2n[nH]nc2c1Cl,-23,0,60*,-14,4
COC(=O)C1=C(C)N(Cc2ccc(C(F)(F)F)cc2)C(=NCc2ccccc2)NC1c1cccc(Cl)c1 (configuration not stated),nt,0,nt,-4,53*
Cc1ccc(NC(=O)N2CCCc3ccccc32)cc1C,26,0,65*,nt,-20
Cc1ccc(C(=O)CSc2nc3cc(S(=O)(=O)N4CCOCC4)ccc3o2)cc1,-30,nt,11,-4,nt
Cc1cccc(-c2ccc([C@H]3[C@@H](CO)N4C(=O)CN(C(=O)Cc5ccccn5)C[C@@H]34)cc2)c1,nt,0,nt,nt,0
CC(=O)N1[C@@H]2c3ccc(/C=C/c4ccccc4)c(=O)n3C[C@@H]2[C@@H](CO)[C@@H]1C(=O)Nc1nccs1,nt,0,nt,nt,-2
CCC(=O)N(C)C[C@H]1Oc2ncc(C#Cc3ccccc3)cc2C(=O)N([C@H](C)CO)C[C@@H]1C,nt,-1,nt,nt,15
CCN1[C@@H]2c3ccc(-c4cccc(F)c4)c(=O)n3C[C@@H]2[C@@H](CO)[C@@H]1C(=O)OC,nt,0,nt,nt,0
N#C/C(=C\C=C\c1ccccc1[N+](=O)[O-])C(=O)NC1CCCCC1,82*,nt,-29,nt,nt
SMILES,TWEAK-Fn14 inh,Xi reactivation,TROY signal inh,CaV13 ICDI inh,LGR2 antag
C[C@@H]1CN([C@H](C)CO)C(=O)Cc2cc(NC(=O)Nc3ccc(F)cc3)ccc2O[C@@H]1CN(C)Cc1ccncc1,nt,0,nt,nt,nt
CCCCNc1nc(N)nc(-c2cc(Cl)ccc2O)n1,82*,1,28,-3,2
O=C(NCCC1=CCCCC1)c1coc(=O)c(Br)c1,92*,nt,9,-7,nt
Cc1cc(=O)oc2cc(OCC(=O)c3ccccc3)ccc12,-17,0,-7,-20,1
CCc1nnc(NC(=O)c2nn(-c3ccccc3)nc2C)s1,-2,0,-16,-4,14
Cc1ccc(-c2[nH]nc3c2C(c2cccnc2)C(C#N)=C(N)O3)cc1 (configuration not stated),1,nt,19,-4,-12
CCCNC(=O)Nc1ccc2c(c1)C(=O)N(C)[C@H]1CC[C@H](CC(=O)NC3CCC3)O[C@@H]1CO2,nt,0,nt,nt,-2
Cc1ccc(-c2csc3nc[nH]c(=S)c23)cc1,26,0,12,-3,17
CO[C@H]1CN(C)C(=O)c2ccc(NC(=O)Nc3ccc(Cl)cc3)cc2OC[C@@H](C)NC[C@H]1C,nt,0,nt,nt,4
CC(C)C(NC(=O)C1CCCCC1)C(=O)Nc1ccncc1 (configuration not stated),2,nt,-3,-2,nt
Cc1ccc(C(=O)NC(=C(Cl)Cl)S(=O)(=O)c2ccc(Cl)cc2)cc1,93*,0,27,0,20
CCCCCCNC(=O)CC(c1ccccc1)c1cc(Br)ccc1O (configuration not stated),42,nt,55*,nt,?
O=C(NNS(=O)(=O)c1ccc(F)cc1)c1ccc(O)cc1,62*,0,6,-2,-8
Cc1ccc(-c2cc(C(=O)N/N=C/c3c(C)nn(-c4ccccc4)c3C)n[nH]2)s1,51*,0,28,3,-19
CCOC(=O)N1CCN(C(=O)CN2C(=O)c3ccccc3S2(=O)=O)CC1,-15,0,-51,-2,-24
COC(=O)C1=C(C(=O)OC)[C@@H]2N(Cc3ccccc3)c3ccccc3[C@@]23C[C@@H](C(=O)OC)N(C(=O)COCc2ccccc2)C3=N1,51*,nt,24,nt,nt
CCOC(=O)c1c(NC(=O)CSc2nnc(-c3c[nH]c4ccccc34)n2C)sc2c1CCCC2,56*,0,27,-9,-1
Cc1ccc(/C=C2\SC(=S)N(CCCC(=O)NNC(=O)c3ccccc3O)C2=O)cc1,87*,3,69*,-15,1
CCc1ccc(Nc2n[n+](-c3ccccc3)c(-c3c(Cl)cccc3Cl)s2)cc1,52*,0,59*,-7,44
CN(C)c1nc(OCCOC(=O)COc2ccc(Cl)cc2Cl)nc(N(C)C)n1,5,nt,3,-5,nt
Cc1ccc(NC(=O)c2cnc(N3CCN(c4ccccn4)CC3)c3ccccc23)c(Br)c1,93*,0,68*,-5,34
COC(=O)c1cc(N=CC2=C(O)CC(C)(C)CC2=O)cc(C(=O)OC)c1,2,0,4,-4,6
CO[C@@H]1CN(C)C(=O)c2cc(NC(=O)c3ccccc3)ccc2OC[C@H](C)N(C(=O)C2CC2)C[C@H]1C,nt,0,nt,nt,-19
O=C(NCc1nnnn1-c1ccc(Cl)cc1)C1CC(=O)N(c2ccc(F)cc2)C1 (configuration not stated),4,0,-5,36*,10
COc1ccc(C(C(=O)NC2CCCCC2)N(C(=O)CCl)c2ccc(OC)cc2)cc1 (configuration not stated),64*,nt,-8,nt,nt
Cc1ccc(S(=O)(=O)Nc2ccc3c(c2)C(=O)N([C@H](C)CO)C[C@H](C)[C@@H](CN(C)Cc2ccc(Cl)c(Cl)c2)OCCCC[C@H](C)O3)cc1,nt,0,nt,nt,7

# Screening results (PubChem)
